Data published in ChEMBL document CHEMBL2176919, “Design, synthesis, and biological evaluation of 17-cyclopropylmethyl-3,14β-dihydroxy-4,5α-epoxy-6β-[(4'-pyridyl)carboxamido]morphinan derivatives as peripheral selective μ opioid receptor Agents” (J Med Chem, 2012).
Active and inactive are the calls of the source.

Key:
[1] = Selectivity ratio of Ki for delta opioid receptor to Ki for mu opioid receptor
[2] = target: T1, Delta-type opioid receptor (Homo sapiens, UniProt P41143); experiment: Displacement of [3H]NTI from delta opioid receptor expressed in CHO cells after 1 hr; type: cell-based
T1 sequence (P41143 whole entry): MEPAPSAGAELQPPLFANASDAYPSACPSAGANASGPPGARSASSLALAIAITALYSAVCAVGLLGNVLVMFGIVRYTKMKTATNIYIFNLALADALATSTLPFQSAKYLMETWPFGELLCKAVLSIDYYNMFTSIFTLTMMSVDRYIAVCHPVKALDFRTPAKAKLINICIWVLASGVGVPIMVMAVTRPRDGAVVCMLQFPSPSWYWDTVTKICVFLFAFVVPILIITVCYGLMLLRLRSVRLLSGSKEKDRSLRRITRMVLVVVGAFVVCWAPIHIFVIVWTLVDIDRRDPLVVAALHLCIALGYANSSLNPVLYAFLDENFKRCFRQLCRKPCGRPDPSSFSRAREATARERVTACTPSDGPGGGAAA

[3] = Selectivity ratio of Ki for kappa opioid receptor to Ki for mu opioid receptor
[4] = target: T2, Kappa-type opioid receptor (Homo sapiens, UniProt P41145); experiment: Displacement of [3H]DPN from kappa opioid receptor expressed in CHO cells after 1 hr; type: cell-based
T2 sequence (P41145 whole entry): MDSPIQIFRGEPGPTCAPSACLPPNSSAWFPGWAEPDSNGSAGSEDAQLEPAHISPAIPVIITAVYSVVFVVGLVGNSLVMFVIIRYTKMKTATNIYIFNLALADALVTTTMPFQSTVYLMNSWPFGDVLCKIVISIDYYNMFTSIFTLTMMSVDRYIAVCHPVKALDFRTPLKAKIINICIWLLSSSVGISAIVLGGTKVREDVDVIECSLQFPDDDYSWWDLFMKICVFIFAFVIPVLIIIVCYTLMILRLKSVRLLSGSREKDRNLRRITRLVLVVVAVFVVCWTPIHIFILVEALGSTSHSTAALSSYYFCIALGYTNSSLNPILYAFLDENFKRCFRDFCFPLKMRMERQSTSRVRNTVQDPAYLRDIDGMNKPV

Mu-type opioid receptor [5] = target: T3, Mu-type opioid receptor (Homo sapiens, UniProt P35372); experiment: Displacement of [3H]Naloxone from mu opioid receptor expressed in CHO cells after 1 hr; type: cell-based
T3 sequence (P35372 whole entry): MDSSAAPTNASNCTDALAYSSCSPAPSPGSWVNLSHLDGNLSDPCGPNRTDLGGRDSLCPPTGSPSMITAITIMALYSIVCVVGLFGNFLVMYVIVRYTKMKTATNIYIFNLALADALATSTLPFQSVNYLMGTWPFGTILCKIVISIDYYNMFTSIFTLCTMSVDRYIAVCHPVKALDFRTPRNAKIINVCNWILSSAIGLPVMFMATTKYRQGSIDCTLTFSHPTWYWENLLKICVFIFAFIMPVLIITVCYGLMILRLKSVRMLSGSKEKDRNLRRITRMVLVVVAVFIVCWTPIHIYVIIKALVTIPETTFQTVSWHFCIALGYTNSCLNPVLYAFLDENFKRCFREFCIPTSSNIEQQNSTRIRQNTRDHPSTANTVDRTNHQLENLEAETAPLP

Mu-type opioid receptor [6] = target: T3, Mu-type opioid receptor; settings: CHO; 100 nM
Mus musculus [7] = experiment: Inhibition of morphine-induced antinociceptive activity in Swiss-Webster mouse assessed as thermal-stimulus induced tail flick latency at 10 mg/kg; type: functional, organism-based; set-up: dose 10 mg/kg
Mus musculus [8] = experiment: Toxicity in morphine-pelleted Swiss-Webster mouse assessed as diarrhea up to 10 mg/kg, sc; type: organism-based; set-up: dose 10 mg/kg, route subcutaneous; settings: in vivo
[9] = target: T2, Kappa-type opioid receptor; experiment: Agonist activity at kappa opioid receptor expressed in CHO cells assessed as stimulation of [35S]-GTP-gammaS binding relative to U50,488H; type: functional, cell-based
Caco-2 = experiment: Apparent permeability of the compound across human Caco2 cells; type: ADME, cell-based
Method in brief: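 Caco-2 cells (passages 45–47) grown 22 days on 0.4 μm Transwell filters seeded at 80 000 cells/cm2, in DMEM with 10% FBS, antibiotics and nonessential amino acids. Drug in HEPES-buffered (10 mM) HBSS was added apically or basolaterally, and the receiver side was sampled up to 2 h. Samples were quantified by HPLC-UV. Papp = J/(A·Ci).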

Mus musculus [10] = experiment: Effect on gastrointestinal motility in Swiss-Webster mouse at 10 mg/kg, sc; type: functional, organism-based; set-up: dose 10 mg/kg
Mus musculus [11] = experiment: Antinociceptive activity in Swiss-Webster mouse assessed as thermal-stimulus induced tail flick latency at 10 mg/kg relative to morphine; type: functional
Method in brief: (§1)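 Warm-water tail flick test in male Swiss-Webster mice (25–30 g) with a 56 ± 0.1 °C bath. Only mice with a 2–4 s baseline latency were used, and a 10 s cutoff was applied. Latency was read after drug treatment. %MPE = [(test − control latency)/(10 − control latency)] × 100, computed per mouse with at least six mice per drug.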

[12] = target: T1, Delta-type opioid receptor; experiment: Agonist activity at delta opioid receptor expressed in CHO cells assessed as stimulation of [35S]-GTP-gammaS binding; type: functional, cell-based
Method in brief: (§2)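 GTP[γS] functional assay in membranes of CHO cells expressing the cloned opioid receptor. Membrane protein 10 μg incubated at 30 °C with varying drug concentrations and 0.1 nM 35S-GTP[γS]: μ with 10 μM GDP for 2 h; κ and δ with 20 μM GDP for 1.5 h. Nonspecific binding defined with 10 μM unlabeled GTP[γS].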

[13] = target: T2, Kappa-type opioid receptor; experiment: Agonist activity at kappa opioid receptor expressed in CHO cells assessed as stimulation of [35S]-GTP-gammaS binding; type: functional, cell-based; method in brief: as §2
[14] = target: T1, Delta-type opioid receptor; experiment: Agonist activity at delta opioid receptor expressed in CHO cells assessed as stimulation of [35S]-GTP-gammaS binding relative to SNC80; type: functional, cell-based
Mus musculus [15] = experiment: Inhibition of morphine-induced decrease in gastrointestinal motility in sc dosed morphine-pelleted Swiss-Webster mouse; type: functional
Mu-type opioid receptor [16] = target: T3, Mu-type opioid receptor; experiment: Agonist activity at mu opioid receptor expressed in CHO cells assessed as stimulation of [35S]-GTP-gammaS binding relative to DAMGO; type: cell-based
Mus musculus [17] = experiment: Inhibition of morphine-induced decrease in gastrointestinal motility in sc dosed Swiss-Webster mouse; type: functional
Method in brief: (§3)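 GI transit assay in male Swiss-Webster mice, groups of four or six. Compound or saline was given sc at time zero, then morphine (2 or 10 mg/kg) sc 5 min later. A charcoal meal was gavaged 20 min after morphine. Mice were killed 30 min after the meal, and charcoal distance was expressed as a percentage of small-intestine length from pylorus to cecum. Significance was tested by one-way ANOVA with Dunnett's test.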

Mus musculus [18] = experiment: Inhibition of morphine-induced decrease in gastrointestinal motility in Swiss-Webster mouse at 10 mg/kg, sc; type: functional, organism-based; set-up: dose 10 mg/kg; method in brief: as §3
Mus musculus [19] = experiment: Inhibition of morphine-induced decrease in gastrointestinal motility in morphine-pelleted Swiss-Webster mouse at 0.3 to 10 mg/kg, sc; type: functional, organism-based
Mus musculus [20] = experiment: Antinociceptive activity in Swiss-Webster mouse assessed as thermal-stimulus induced tail flick latency at 3 mg/kg relative to morphine; type: functional; method in brief: as §1
Mus musculus [21] = experiment: Inhibition of morphine-induced antinociceptive activity in Swiss-Webster mouse assessed as thermal-stimulus induced tail flick latency up to 30 mg/kg; type: functional, organism-based; set-up: dose 30 mg/kg
Mu-type opioid receptor [22] = target: T3, Mu-type opioid receptor; experiment: Agonist activity at mu opioid receptor expressed in CHO cells assessed as stimulation of [35S]-GTP-gammaS binding; type: cell-based; method in brief: as §2
Mus musculus [23] = experiment: Antinociceptive activity in Swiss-Webster mouse assessed as thermal-stimulus induced tail flick latency at 10 mg/kg; type: functional
Method in brief: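 Male Swiss-Webster mice, 25–30 g, allowed 18 h to recover from transport. Warm-water tail flick, bath at 56 ± 0.1 °C; only mice with 2–4 s baseline latency used. Latency retested after drug at the appropriate time, 10 s cutoff. Expressed as %MPE = [(test − control latency)/(10 − control latency)] × 100, calculated per mouse, at least six mice per drug.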

Compound `COc1cnccc1C(=O)N[C@@H]1CC[C@@]2(O)[C@H]3Cc4ccc(O)c5c4[C@@]2(CCN3CC2CC2)[C@H]1O5` has a Ratio Ki [1] of 242, a Ki [2] of 0.104 µM and a Ratio Ki [3] of 10. The Ki [4] was 0.00428 µM and the Ki (Mu-type opioid receptor [5]) was 0.00043 µM.
For `C[C@@H](O)[C@H](NC(=O)[C@H]1NC(=O)[C@H]([C@@H](C)O)NC(=O)[C@H](CCCNC(=N)N)NC(=O)[C@@H](Cc2c[nH]c3ccccc23)NC(=O)[C@H](Cc2ccc(O)cc2)NC(=O)[C@@H](NC(=O)[C@H](N)Cc2ccccc2)CSSC1(C)C)C(N)=O`, the Emax (Mu-type opioid receptor [6]) was 1.99%.
In the case of `Cc1cnccc1C(=O)N[C@@H]1CC[C@@]2(O)[C@H]3Cc4ccc(O)c5c4[C@@]2(CCN3CC2CC2)[C@H]1O5`, the inhibition (Mus musculus [7]) is reported as “inactive”, the Ratio Ki [1] is reported as 470 and the Activity (Mus musculus [8]) is reported as “Non-toxic”. For the same compound, the Emax [9] was 31.4%, the Papp (Caco-2) was “permeable” and the Activity (Mus musculus [10]) was “Active”. It also gave an MPE (Mus musculus [11]) of 4.4%, a Ratio Ki [3] of 166 and an EC50 [12] of 0.0386 µM. The EC50 [13] was 0.0264 µM, the Emax [14] was 90.2% and the ED50 (Mus musculus [15]) was 0.03 mg/kg. For the same compound, the inhibition (Mus musculus [15]) was “Dose-dependent effect”, the Emax (Mu-type opioid receptor [16]) was 30.6% and the ED50 (Mus musculus [17]) was 7.85 mg/kg. The inhibition (Mus musculus [18]) was “Active”.
Compound `O=C(CCc1ccncc1)N[C@@H]1CC[C@@]2(O)[C@H]3Cc4ccc(O)c5c4[C@@]2(CCN3CC2CC2)[C@H]1O5` has a Ratio Ki [1] of 516, a Ratio Ki [3] of 2.9 and an Emax (Mu-type opioid receptor [16]) of 22.6%.
With `O=C(CNC(=O)c1ccncc1)N[C@@H]1CC[C@@]2(O)[C@H]3Cc4ccc(O)c5c4[C@@]2(CCN3CC2CC2)[C@H]1O5` the Activity (Mus musculus [8]) was “Non-toxic”, the inhibition (Mus musculus [19]) was “Active” and the Emax [9] was 23.5%. For the same compound, the Papp (Caco-2) was “permeable”, the Activity (Mus musculus [10]) was “Active” and the EC50 [12] was 0.019 µM. It also gave an EC50 [13] of 0.025 µM, an Emax [14] of 84.3% and an MPE (Mus musculus [20]) of 11.2%. The inhibition (Mus musculus [21]) was “inactive”, the ED50 (Mus musculus [15]) was 0.08 mg/kg and the Emax (Mu-type opioid receptor [16]) was 22.6%. For the same compound, the inhibition (Mus musculus [18]) was “inactive”.
In the case of `O=C(N[C@@H]1CC[C@@]2(O)[C@H]3Cc4ccc(O)c5c4[C@@]2(CCN3CC2CC2)[C@H]1O5)c1ccnnc1`, the Ratio Ki [1] is reported as 203, the Ki [2] is reported as 0.42 µM and the Ratio Ki [3] is reported as 0.7. For the same compound, the EC50 (Mu-type opioid receptor [22]) was 0.0283 µM, the Ki [4] was 0.00157 µM and the Ki (Mu-type opioid receptor [5]) was 0.00207 µM. It also gave an Emax (Mu-type opioid receptor [16]) of 27.6%.
With `COc1cc(C(=O)N[C@@H]2CC[C@@]3(O)[C@H]4Cc5ccc(O)c6c5[C@@]3(CCN4CC3CC3)[C@H]2O6)ccn1` the Ratio Ki [1] was 267, the Ki [2] was 0.16 µM and the Ratio Ki [3] was 0.8. For the same compound, the EC50 (Mu-type opioid receptor [22]) was 0.00789 µM, the Ki [4] was 0.00046 µM and the Ki (Mu-type opioid receptor [5]) was 0.0006 µM. It also gave an Emax (Mu-type opioid receptor [16]) of 25.3%.
`Cc1cc(C(=O)N[C@@H]2CC[C@@]3(O)[C@H]4Cc5ccc(O)c6c5[C@@]3(CCN4CC3CC3)[C@H]2O6)ccn1` gave a Ratio Ki [1] of 232, a Ratio Ki [3] of 1.5 and an Emax (Mu-type opioid receptor [16]) of 43.3%.
For `O=C(Cc1ccncc1)N[C@@H]1CC[C@@]2(O)[C@H]3Cc4ccc(O)c5c4[C@@]2(CCN3CC2CC2)[C@H]1O5`, the Ratio Ki [1] was 1020, the Ratio Ki [3] was 10.6 and the Emax (Mu-type opioid receptor [16]) was 32.8%.
For `N#Cc1cc(C(=O)N[C@@H]2CC[C@@]3(O)[C@H]4Cc5ccc(O)c6c5[C@@]3(CCN4CC3CC3)[C@H]2O6)ccn1`, the Ratio Ki [1] was 60, the Ki [2] was 0.0753 µM and the Ratio Ki [3] was 0.1. It also gave an EC50 (Mu-type opioid receptor [22]) of 0.01 µM, a Ki [4] of 0.00013 µM and a Ki (Mu-type opioid receptor [5]) of 0.00125 µM. The Emax (Mu-type opioid receptor [16]) was 43.1%.
`O=C(N[C@@H]1CC[C@@]2(O)[C@H]3Cc4ccc(O)c5c4[C@@]2(CCN3CC2CC2)[C@H]1O5)c1ccncc1Br` showed a Ratio Ki [1] of 285, a Ratio Ki [3] of 6 and an Emax (Mu-type opioid receptor [16]) of 23.2%.
`CN1CCC(C(=O)N[C@@H]2CC[C@@]3(O)[C@H]4Cc5ccc(O)c6c5[C@@]3(CCN4CC3CC3)[C@H]2O6)CC1` showed a Ratio Ki [1] of 2970, a Ratio Ki [3] of 7.5 and an Emax (Mu-type opioid receptor [16]) of 37.2%.
Work on `O=C(N[C@@H]1CC[C@@]2(O)[C@H]3Cc4ccc(O)c5c4[C@@]2(CCN3CC2CC2)[C@H]1O5)c1ccncc1Cl` yielded a Ratio Ki [1] of 746, a Ratio Ki [3] of 30 and an Emax (Mu-type opioid receptor [16]) of 24.9%.
In the case of `C[N@+]1(CC2CC2)CC[C@]23c4c5ccc(O)c4O[C@H]2C(=O)CC[C@@]3(O)[C@H]1C5`, the Ratio Ki [1] is reported as 24 and the Ratio Ki [3] is reported as 10.
`O=C(N[C@@H]1CC[C@@]2(O)[C@H]3Cc4ccc(O)c5c4[C@@]2(CCN3CC2CC2)[C@H]1O5)c1ccnc(Br)c1` gave a Ratio Ki [1] of 276, a Ratio Ki [3] of 0.3 and an Emax (Mu-type opioid receptor [16]) of 50.8%.
`CN1CC[C@]23c4c5ccc(O)c4O[C@H]2[C@@H](O)C=C[C@H]3[C@H]1C5` [MORPHINE] gave an MPE (Mus musculus [23]) of 100%.
With `O=C(N[C@@H]1CC[C@@]2(O)[C@H]3Cc4ccc(O)c5c4[C@@]2(CCN3CC2CC2)[C@H]1O5)c1ccnc(Cl)c1` the Ratio Ki [1] was 6110, the Ratio Ki [3] was 1.5 and the Emax (Mu-type opioid receptor [16]) was 58.2%.
`O=C(N[C@@H]1CC[C@@]2(O)[C@H]3Cc4ccc(O)c5c4[C@@]2(CCN3CC2CC2)[C@H]1O5)c1ccncc1` showed an Emax [9] of 45.5% and an EC50 [13] of 0.0288 µM.
